Laboratory results published in PMC4777266 (Pharmacology Research & Perspectives, 2016).
Values belong to the compound of their own block, whether it stands above or below them.

What was measured:
[1] = Blood/plasma pharmacokinetics of total radiolabeled components; assay type: in vivo, male CD‐1 mice; details: dried blood and plasma; i.v. 1 mg/kg
Outline: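 Male albino CD-1 mice (30-36 g, 8-10 weeks) got one i.v. saphenous bolus of 1 mg/kg tritiated test nucleoside in 0.9% NaCl (2 mL/kg, 53-67 MBq/kg) under light isoflurane. EDTA blood was drawn at 0.083-48 h, two samples per mouse, n = 1 per time point. Plasma was spun 3000 g, 10 min, 4°C. Aliquots were dried at 37°C to remove tritiated water, then counted by LSC. Noncompartmental PK was used.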

[2] = Plasma metabolite profiles; assay type: in vivo, male CD‐1 mice; details: for AUC0‐48 h of radiolabeled component in plasma (% AUC of total RA): pool of 2 mice; for Highest plasma concentration: at 30 min after dosing
[3] = Quantitative whole-body autoradiography; assay type: in vivo, male CD‐1 mice
Outline: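 The same single 1 mg/kg i.v. tritium-label dose was given to male CD-1 mice. At 0.167, 1, 2, 24 and 48 h, mice were killed under deep isoflurane and frozen in hexane/dry ice at −70°C. 40 µm whole-body sections were exposed to imaging plates for 2 weeks at room temperature and scanned at 50 µm. Densitometry used blood calibrators. Tissue:blood Cmax/AUClast ratios were derived, AUC by linear trapezoidal rule.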

[4] = Excretion and mass balance; assay type: in vivo, male CD‐1 mice
[5] = Tolerability of the single intravenous administration; assay type: in vivo; details: mice
[6] = Metabolite profiles in selected tissues 1 h p.d.; assay type: in vivo, male CD‐1 mice; details: single iv 1 mg/kg, text: % of total radioactivity in the tissue
[7] = male, CD-1, mouse, plasma, iv, 1 mg/kg
[8] = 0–48 h, single iv 1 mg/kg, average of n = 2
[9] = single iv 1 mg/kg, average of n = 2
[10] = single iv 1 mg/kg, average of n = 2, 1 mg/kg

Highest plasma concentration [2]: 0.2 µmol/L
AUC [2, 7]: 1.87 µM·h
concentration at 0.083 h [2, 7]: 5.1 nM
concentration at 0.5 h [2, 7]: 170 nM
concentration at 1 h [2, 7]: 108 nM
concentration at 2 h [2, 7]: 130 nM
concentration at 4 h [2, 7]: 104 nM
concentration at 8 h [2, 7]: 43.4 nM
concentration at 24 h [2, 7]: 26.9 nM
concentration at 48 h [2, 7]: 18.8 nM
AUC0‐48 h of radiolabeled component in plasma (% AUC of total RA) ([2]; single iv 1 mg/kg): 32.8 % AUC of total RA
Amount of radiolabeled component, total excretion (urine + feces) [4, 8]: 0.156 % of RA dose
Amount of radiolabeled component in heart [6]: 28.4%
Amount of radiolabeled component in kidney [6]: 10.6%
Amount of radiolabeled component in liver [6]: 47.6%
Amount of radiolabeled component in lung [6]: 2.31%
Amount of radiolabeled component in salivary gland [6]: 6.88%
Amount of radiolabeled component in spleen [6]: 32.9%
Structure (SMILES): O=c1ccn([C@@H]2O[C@H](CO)[C@@H](O)[C@H]2O)c(=O)[nH]1 [Metabolite M1, uridine]

AUC [2, 7]: 0.0639 µM·h
concentration at 0.5 h [2, 7]: 44 nM
concentration at 2 h [2, 7]: 8.6 nM
concentration at 4 h [2, 7]: 10.3 nM
concentration at 48 h [2, 7]: 0 nM
AUC0‐48 h of radiolabeled component in plasma (% AUC of total RA) ([2]; single iv 1 mg/kg, 1 mg/kg): 1.12 % AUC of total RA
Amount of radiolabeled component, total excretion (urine + feces) [4, 8]: 1.94 % of RA dose
Amount of radiolabeled component in feces (0–48) [4, 9]: 0.102 % of RA dose
Structure (SMILES): Nc1ccn([C@@H]2O[C@H](CO)[C@@H](O)[C@H]2O)c(=O)n1 [Metabolite M5, cytidine]

More lines, now with the values behind:

Structure (SMILES): CO[C@@H]1[C@H](O)[C@@H](CO)O[C@H]1n1ccc(=O)[nH]c1=O [2′O‐methyluridine, 2′‐O‐methyluridine]
Tlast of total radiolabeled components [1]: 48 h
Total detected radiolabeled components, concentration in dried plasma ([2]; 0.083 h postdose, single iv 1 mg/kg): 0.446 µmol/L
Total detected radiolabeled components, concentration in dried plasma ([2]; 0.5 h postdose, single iv 1 mg/kg): 0.617 µmol/L
Total detected radiolabeled components, concentration in dried plasma ([2]; 1 h postdose, single iv 1 mg/kg): 0.343 µmol/L
Total detected radiolabeled components, concentration in dried plasma ([2]; 2 h postdose, single iv 1 mg/kg): 0.270 µmol/L
Total detected radiolabeled components, concentration in dried plasma ([2]; 4 h postdose, single iv 1 mg/kg): 0.241 µmol/L
Total detected radiolabeled components, concentration in dried plasma ([2]; 8 h postdose, single iv 1 mg/kg): 0.134 µmol/L
Total detected radiolabeled components, concentration in dried plasma ([2]; 24 h postdose, single iv 1 mg/kg): 0.080 µmol/L
Total detected radiolabeled components, concentration in dried plasma ([2]; 48 h postdose, single iv 1 mg/kg): 0.0781 µmol/L
Time up to which detectable in plasma ([2]; after i.v. dosing 1 mg/kg, LC‐MS‐RA): up to 24 h
AUC0‐48h ratio of total radioactivity over parent compound ([2]; dried plasma): about 17
clearance ([2]; male, CD-1, mouse, plasma, intravenous, 1 mg/kg): 157 mL/min/kg
AUC [2, 7]: 0.335 µM·h
Cmax [2, 7]: 402 nM
concentration at 0.083 h [2, 7]: 402 nM
concentration at 0.5 h [2, 7]: 119 nM
concentration at 1 h [2, 7]: 22.3 nM
concentration at 2 h [2, 7]: 6 nM
concentration at 4 h [2, 7]: 6.3 nM
concentration at 8 h [2, 7]: 3.6 nM
concentration at 48 h [2, 7]: 6.7 nM
Total detected radiolabeled components, plasma AUC0‐48 h ([2]; single iv 1 mg/kg): 5.69 µmol·h/L
Total detected radiolabeled components, plasma AUC0‐48 h (% AUC of total RA) ([2]; single iv 1 mg/kg): 100 % AUC of total RA
AUC0‐48 h of radiolabeled component in plasma (% AUC of total RA) ([2]; single iv 1 mg/kg): 5.89 % AUC of total RA
Time up to which total radiolabeled components detectable in the brain ([3]; QWBA): up to 48 h
Cmax tissue over blood ratio ([3]; other matrices): smaller than 2
Share of matrices with AUClast greater than that of blood ([3]; total radiolabeled components): more than 90%
Total detected radioactivity, total excretion (urine + feces) ([4]; 0–48 h, single iv 1 mg/kg): 48.3 % of RA dose
Amount of radiolabeled component, total excretion (urine + feces) [4, 8]: 31.7 % of RA dose
Overall recovery of radioactivity (mass balance) ([4]; 48 h, urine, feces, carcass and tritiated water): 102.3%
Radioactivity in carcass 48 h ([4]; 48 h p.d., single iv 1 mg/kg): 38.6 % of RA dose
Radioactivity in cage wash (0–48) ([4]; single iv 1 mg/kg): 6.81 % of RA dose
Amount of radiolabeled component in urine (0–48 h) [4, 9]: 31.2 % of RA dose
Total detected radioactivity in feces (0–48) [4, 9]: 2.34 % of RA dose
Total detected radioactivity in urine (0–48 h), without cage wash [4, 9]: 45.9 % of RA dose
Amount of radiolabeled component in feces (0–48) [4, 10]: 0.489 % of RA dose
Tolerability [5]: well tolerated

Structure (SMILES): Nc1cc[nH]c(=O)n1 [Metabolite M2, cytosine]
AUC [2, 7]: 0.461 µM·h
concentration at 0.5 h [2, 7]: 38.9 nM
concentration at 1 h [2, 7]: 33.3 nM
concentration at 2 h [2, 7]: 7.1 nM
concentration at 4 h [2, 7]: 22.6 nM
concentration at 8 h [2, 7]: 11.1 nM
concentration at 24 h [2, 7]: 5.7 nM
concentration at 48 h [2, 7]: 9.6 nM
AUC0‐48 h of radiolabeled component in plasma (% AUC of total RA) ([2]; single iv 1 mg/kg): 8.11 % AUC of total RA
Amount of radiolabeled component, total excretion (urine + feces) [4, 8]: 0.0771 % of RA dose
Amount of radiolabeled component in urine (0–48 h) [4, 10]: 0.0771 % of RA dose
Amount of radiolabeled component in heart [6]: 6.81%
Amount of radiolabeled component in liver [6]: 17.8%
Amount of radiolabeled component in lung [6]: 2.41%
Amount of radiolabeled component in spleen [6]: 3.62%

Structure (SMILES): O=c1cc[nH]c(=O)[nH]1 [Metabolite M3, uracil]
Highest plasma concentration [2]: 0.1 µmol/L
AUC [2, 7]: 1.34 µM·h
concentration at 0.083 h [2, 7]: 14.2 nM
concentration at 0.5 h [2, 7]: 144 nM
concentration at 1 h [2, 7]: 109 nM
concentration at 2 h [2, 7]: 87.5 nM
concentration at 4 h [2, 7]: 63.5 nM
concentration at 8 h [2, 7]: 36.8 nM
concentration at 24 h [2, 7]: 14.5 nM
concentration at 48 h [2, 7]: 17.5 nM
AUC0‐48 h of radiolabeled component in plasma (% AUC of total RA) ([2]; single iv 1 mg/kg): 23.6 % AUC of total RA
Amount of radiolabeled component, total excretion (urine + feces) [4, 8]: 4.03 % of RA dose
Amount of radiolabeled component in feces (0–48) [4, 9]: 0.418 % of RA dose
Amount of radiolabeled component in heart [6]: 46.6%
Amount of radiolabeled component in kidney [6]: 89.4%
Amount of radiolabeled component in liver [6]: 28.8%
Amount of radiolabeled component in lung [6]: 83.4%
Amount of radiolabeled component in salivary gland [6]: 90.9%
Amount of radiolabeled component in spleen [6]: 57.9%
